Active and inactive are the calls of the source.
Assays:
NCI-H358 [1] = experiment: Antiproliferative activity against human NCI-H358 cells harboring KRAS G12C mutant after 72 hrs by CellTiter-Glo assay; type: functional, cell-based
Outline: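 NCI-H23 or NCI-H358 cells seeded at 2000 cells/well and grown 48 h before drug. Varying doses were added and cells incubated 72 h. Viability was read as CellTiter-Glo luminescence, and growth-inhibition IC50 was calculated from dose-response curves.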

[2] = target: Actin-related protein 2/3 complex subunit 5 (Homo sapiens) (UniProt O15511); experiment: Binding affinity to ARPC5 in human NCI-H23 cells at 1 uM by mass spectrometry based pull down assay; type: cell-based
[3] = target: Pigment epithelium-derived factor (Homo sapiens) (UniProt P36955); experiment: Binding affinity to SERPINF1 in human NCI-H23 cells at 1 uM by mass spectrometry based pull down assay; type: cell-based
[4] = target: Large ribosomal subunit protein bL19m (Homo sapiens) (UniProt P49406); experiment: Binding affinity to MRPL19 in human NCI-H23 cells at 1 uM by mass spectrometry based pull down assay; type: cell-based
[5] = target: Deoxyuridine 5'-triphosphate nucleotidohydrolase, mitochondrial (Homo sapiens) (UniProt P33316); experiment: Binding affinity to DUT in human NCI-H358 cells at 1 uM by mass spectrometry based pull down assay; type: cell-based
[6] = target: Ubiquitin-associated protein 2-like (Homo sapiens) (UniProt Q14157); experiment: Binding affinity to UBAP2L in human NCI-H358 cells at 1 uM by mass spectrometry based pull down assay; type: cell-based
[7] = target: Signal transducer and activator of transcription 1-alpha/beta (Homo sapiens) (UniProt P42224); experiment: Binding affinity to STAT1 in human NCI-H358 cells at 1 uM by mass spectrometry based pull down assay; type: cell-based
NCI-H358 [8] = experiment: Binding affinity to XRCC5 in human NCI-H358 cells at 1 uM by mass spectrometry based pull down assay; type: cell-based
[9] = target: T1, 80S Ribosome (Homo sapiens) (UniProt P08865+P42677+P62753+P15880+P23396+P61247+P62701+P22090+P46782+P62081+P62241+P46781+P46783+P62280+P25398+P62277+P62263+P62841+P62244+P62249+P08708+P62269+P39019+P60866+P63220+P62266+P62847+P62851+P62854+P62979+P62857+P62273+P62861+P39023+P36578+P46777+Q02878+P18124+P62424+P62917+P32969+P27635+P62906+P62913+P30050+P26373+P40429+P50914+P61313+P18621+Q07020+Q02543+P84098+P46778+P35268+P62829+P62750+P83731+P61254+P61353+P46776+P46779+P47914+P62888+P62899+P62910+P49207+P42766+P18077+Q9Y3U8+P83881+P61927+P61513+P63173+P62891+P62945+P05388+P05386); experiment: Binding affinity to RPL8 in human NCI-H23 cells at 1 uM by mass spectrometry based pull down assay; type: cell-based
[10] = target: Opioid growth factor receptor (Homo sapiens) (UniProt Q9NZT2); experiment: Binding affinity to OGFR in human NCI-H358 cells at 1 uM by mass spectrometry based pull down assay; type: cell-based
[11] = target: Clathrin heavy chain 1 (Homo sapiens) (UniProt Q00610); experiment: Binding affinity to CLTC in human NCI-H23 cells at 1 uM by mass spectrometry based pull down assay; type: cell-based
[12] = target: Kinesin-1 heavy chain (Homo sapiens) (UniProt P33176); experiment: Binding affinity to KIF5B in human NCI-H23 cells at 1 uM by mass spectrometry based pull down assay; type: cell-based
[13] = target: Myeloid leukemia factor 2 (Homo sapiens) (UniProt Q15773); experiment: Binding affinity to MLF2 in human NCI-H23 cells at 1 uM by mass spectrometry based pull down assay; type: cell-based
[14] = target: HCLS1-associated protein X-1 (Homo sapiens) (UniProt O00165); experiment: Binding affinity to HAX1 in human NCI-H358 cells at 1 uM by mass spectrometry based pull down assay; type: cell-based
Vigilin (Homo sapiens) = Vigilin (Homo sapiens) (UniProt Q00341); experiment: Binding affinity to HDLBP in human NCI-H358 cells at 1 uM by mass spectrometry based pull down assay; type: cell-based
[15] = target: T1, 80S Ribosome (Homo sapiens); experiment: Binding affinity to RPL31 in human NCI-H358 cells at 1 uM by mass spectrometry based pull down assay; type: cell-based
[16] = target: Ribosomal protein S6 kinase alpha-4 (Homo sapiens) (UniProt O75676); experiment: Binding affinity to RPS6KA4 in human NCI-H358 cells at 1 uM by mass spectrometry based pull down assay; type: cell-based

Measured: Activity

Sequence of Deoxyuridine 5'-triphosphate nucleotidohydrolase, mitochondrial (Homo sapiens) (P33316 whole entry): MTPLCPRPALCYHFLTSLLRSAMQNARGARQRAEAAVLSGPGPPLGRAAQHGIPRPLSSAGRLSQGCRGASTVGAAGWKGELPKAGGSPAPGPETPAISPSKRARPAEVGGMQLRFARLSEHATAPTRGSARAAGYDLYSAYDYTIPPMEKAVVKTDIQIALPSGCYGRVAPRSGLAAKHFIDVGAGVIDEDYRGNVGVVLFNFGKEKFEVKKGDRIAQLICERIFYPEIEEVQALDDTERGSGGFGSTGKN
Sequence of Ribosomal protein S6 kinase alpha-4 (Homo sapiens) (O75676 whole entry, looked up): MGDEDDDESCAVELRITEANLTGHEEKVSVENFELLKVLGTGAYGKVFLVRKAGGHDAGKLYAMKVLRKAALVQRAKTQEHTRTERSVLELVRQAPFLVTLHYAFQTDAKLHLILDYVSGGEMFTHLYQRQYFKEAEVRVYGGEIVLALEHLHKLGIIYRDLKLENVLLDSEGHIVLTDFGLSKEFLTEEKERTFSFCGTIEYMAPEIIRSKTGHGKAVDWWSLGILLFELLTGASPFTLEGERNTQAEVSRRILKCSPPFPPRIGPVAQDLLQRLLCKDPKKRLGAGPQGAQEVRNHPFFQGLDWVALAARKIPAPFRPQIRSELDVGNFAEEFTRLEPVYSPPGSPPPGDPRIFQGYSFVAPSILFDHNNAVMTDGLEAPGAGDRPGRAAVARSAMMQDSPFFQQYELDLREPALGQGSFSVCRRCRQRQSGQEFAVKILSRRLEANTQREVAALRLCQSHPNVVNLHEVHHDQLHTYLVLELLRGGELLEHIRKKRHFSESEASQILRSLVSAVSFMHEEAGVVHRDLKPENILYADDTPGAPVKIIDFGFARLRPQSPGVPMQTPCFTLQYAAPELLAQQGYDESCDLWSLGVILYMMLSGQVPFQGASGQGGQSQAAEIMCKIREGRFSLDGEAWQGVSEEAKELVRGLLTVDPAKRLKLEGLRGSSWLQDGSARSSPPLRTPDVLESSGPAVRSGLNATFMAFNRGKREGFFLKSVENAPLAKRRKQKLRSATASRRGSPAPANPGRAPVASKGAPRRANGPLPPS
Sequence of Vigilin (Homo sapiens) (Q00341 whole entry): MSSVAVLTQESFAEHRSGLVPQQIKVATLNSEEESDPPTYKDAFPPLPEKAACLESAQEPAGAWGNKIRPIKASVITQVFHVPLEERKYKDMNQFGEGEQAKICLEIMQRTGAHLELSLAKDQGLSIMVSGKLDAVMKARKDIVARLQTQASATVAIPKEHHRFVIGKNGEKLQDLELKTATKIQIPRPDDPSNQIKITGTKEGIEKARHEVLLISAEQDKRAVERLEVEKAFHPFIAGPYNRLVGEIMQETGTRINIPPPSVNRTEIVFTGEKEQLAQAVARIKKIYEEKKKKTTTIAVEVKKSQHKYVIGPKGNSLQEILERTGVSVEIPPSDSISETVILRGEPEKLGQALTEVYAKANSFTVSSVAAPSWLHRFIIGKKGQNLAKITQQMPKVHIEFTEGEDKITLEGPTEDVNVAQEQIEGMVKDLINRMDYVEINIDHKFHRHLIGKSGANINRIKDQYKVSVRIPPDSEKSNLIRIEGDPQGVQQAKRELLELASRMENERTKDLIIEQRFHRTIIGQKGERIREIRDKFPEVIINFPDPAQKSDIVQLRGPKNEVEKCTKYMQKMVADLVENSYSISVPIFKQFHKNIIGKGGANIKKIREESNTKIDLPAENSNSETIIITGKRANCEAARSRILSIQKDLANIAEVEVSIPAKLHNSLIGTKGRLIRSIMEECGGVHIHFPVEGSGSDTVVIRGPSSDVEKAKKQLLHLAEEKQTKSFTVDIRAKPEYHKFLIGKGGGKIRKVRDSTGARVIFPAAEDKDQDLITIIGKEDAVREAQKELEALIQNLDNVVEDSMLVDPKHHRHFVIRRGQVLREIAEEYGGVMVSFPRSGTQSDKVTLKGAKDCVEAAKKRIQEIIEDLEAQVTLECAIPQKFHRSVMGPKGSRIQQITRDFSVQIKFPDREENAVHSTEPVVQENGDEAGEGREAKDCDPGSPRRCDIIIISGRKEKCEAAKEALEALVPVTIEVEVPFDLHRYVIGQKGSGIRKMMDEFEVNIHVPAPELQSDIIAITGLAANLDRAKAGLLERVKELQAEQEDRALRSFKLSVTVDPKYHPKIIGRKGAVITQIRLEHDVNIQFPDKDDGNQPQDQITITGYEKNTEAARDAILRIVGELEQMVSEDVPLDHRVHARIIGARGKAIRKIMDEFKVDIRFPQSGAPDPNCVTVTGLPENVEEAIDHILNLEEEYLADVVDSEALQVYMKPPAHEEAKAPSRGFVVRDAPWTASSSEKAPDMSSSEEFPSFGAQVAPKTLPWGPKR
Sequence of Kinesin-1 heavy chain (Homo sapiens) (P33176 whole entry): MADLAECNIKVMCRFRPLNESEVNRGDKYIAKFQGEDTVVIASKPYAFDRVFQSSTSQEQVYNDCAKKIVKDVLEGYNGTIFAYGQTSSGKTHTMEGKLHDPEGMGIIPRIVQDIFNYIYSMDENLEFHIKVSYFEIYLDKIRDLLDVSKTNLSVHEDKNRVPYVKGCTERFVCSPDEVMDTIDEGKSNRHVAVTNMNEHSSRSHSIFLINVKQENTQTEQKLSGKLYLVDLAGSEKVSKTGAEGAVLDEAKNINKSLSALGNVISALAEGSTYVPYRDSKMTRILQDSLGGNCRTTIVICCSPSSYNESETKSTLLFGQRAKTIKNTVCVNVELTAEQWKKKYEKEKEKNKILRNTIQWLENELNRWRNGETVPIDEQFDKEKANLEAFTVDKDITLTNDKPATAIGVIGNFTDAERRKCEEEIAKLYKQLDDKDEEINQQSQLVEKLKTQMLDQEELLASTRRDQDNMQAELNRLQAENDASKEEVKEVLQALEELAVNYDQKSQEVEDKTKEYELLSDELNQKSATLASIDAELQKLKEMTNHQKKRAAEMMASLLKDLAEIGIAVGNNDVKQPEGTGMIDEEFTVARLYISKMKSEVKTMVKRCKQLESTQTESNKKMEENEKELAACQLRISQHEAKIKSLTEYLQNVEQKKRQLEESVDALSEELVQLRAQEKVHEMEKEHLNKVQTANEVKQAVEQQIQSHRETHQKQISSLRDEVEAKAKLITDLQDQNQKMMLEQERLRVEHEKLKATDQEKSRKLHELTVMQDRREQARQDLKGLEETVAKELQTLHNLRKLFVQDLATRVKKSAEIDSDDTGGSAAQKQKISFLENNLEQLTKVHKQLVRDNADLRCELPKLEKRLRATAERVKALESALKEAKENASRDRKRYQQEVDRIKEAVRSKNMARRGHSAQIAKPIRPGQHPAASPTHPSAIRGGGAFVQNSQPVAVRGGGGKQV
Sequence of Pigment epithelium-derived factor (Homo sapiens) (P36955 whole entry): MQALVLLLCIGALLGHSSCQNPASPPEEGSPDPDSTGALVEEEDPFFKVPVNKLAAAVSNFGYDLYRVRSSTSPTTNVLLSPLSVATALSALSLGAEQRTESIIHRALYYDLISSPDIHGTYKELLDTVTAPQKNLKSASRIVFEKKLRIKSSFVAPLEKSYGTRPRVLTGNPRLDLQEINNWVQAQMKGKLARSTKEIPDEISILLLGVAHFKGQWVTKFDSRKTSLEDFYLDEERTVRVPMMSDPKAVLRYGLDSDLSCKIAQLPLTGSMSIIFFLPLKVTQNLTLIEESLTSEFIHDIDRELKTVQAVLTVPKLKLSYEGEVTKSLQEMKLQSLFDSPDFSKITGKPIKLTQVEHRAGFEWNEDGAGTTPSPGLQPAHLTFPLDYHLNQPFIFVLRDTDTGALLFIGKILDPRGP
Sequence of Ubiquitin-associated protein 2-like (Homo sapiens) (Q14157 whole entry): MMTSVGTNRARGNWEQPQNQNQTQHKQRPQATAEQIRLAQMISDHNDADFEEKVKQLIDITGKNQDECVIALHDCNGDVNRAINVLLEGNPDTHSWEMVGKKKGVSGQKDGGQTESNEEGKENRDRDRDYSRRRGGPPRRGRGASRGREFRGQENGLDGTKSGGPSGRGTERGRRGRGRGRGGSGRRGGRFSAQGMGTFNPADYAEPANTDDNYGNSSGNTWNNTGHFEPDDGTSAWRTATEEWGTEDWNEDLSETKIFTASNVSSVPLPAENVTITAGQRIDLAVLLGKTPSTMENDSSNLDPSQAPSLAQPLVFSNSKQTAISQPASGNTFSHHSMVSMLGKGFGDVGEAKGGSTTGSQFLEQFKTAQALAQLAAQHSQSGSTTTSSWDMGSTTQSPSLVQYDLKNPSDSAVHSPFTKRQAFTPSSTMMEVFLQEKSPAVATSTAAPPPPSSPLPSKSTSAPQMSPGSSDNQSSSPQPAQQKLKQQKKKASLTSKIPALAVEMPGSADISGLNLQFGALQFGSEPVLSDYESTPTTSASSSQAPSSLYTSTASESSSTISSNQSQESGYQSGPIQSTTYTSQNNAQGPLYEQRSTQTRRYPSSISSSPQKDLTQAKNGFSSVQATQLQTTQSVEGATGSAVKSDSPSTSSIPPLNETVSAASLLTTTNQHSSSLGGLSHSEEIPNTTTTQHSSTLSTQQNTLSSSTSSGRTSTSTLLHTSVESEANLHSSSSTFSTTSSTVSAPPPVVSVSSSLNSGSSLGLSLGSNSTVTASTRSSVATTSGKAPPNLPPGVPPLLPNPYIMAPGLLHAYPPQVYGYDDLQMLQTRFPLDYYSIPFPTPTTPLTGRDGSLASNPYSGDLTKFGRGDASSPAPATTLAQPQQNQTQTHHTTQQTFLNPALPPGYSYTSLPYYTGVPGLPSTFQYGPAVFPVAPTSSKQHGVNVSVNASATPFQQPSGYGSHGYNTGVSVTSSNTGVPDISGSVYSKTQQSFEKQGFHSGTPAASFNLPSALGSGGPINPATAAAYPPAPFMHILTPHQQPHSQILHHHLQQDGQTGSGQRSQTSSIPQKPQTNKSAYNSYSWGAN
Sequence of Myeloid leukemia factor 2 (Homo sapiens) (Q15773 whole entry): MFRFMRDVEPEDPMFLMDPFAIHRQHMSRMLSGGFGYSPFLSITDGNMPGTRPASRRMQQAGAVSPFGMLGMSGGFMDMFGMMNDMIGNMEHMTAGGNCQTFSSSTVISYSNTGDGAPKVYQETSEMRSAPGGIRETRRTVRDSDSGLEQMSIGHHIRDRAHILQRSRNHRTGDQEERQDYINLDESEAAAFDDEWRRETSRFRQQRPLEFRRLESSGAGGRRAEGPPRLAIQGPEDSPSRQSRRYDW

C=CC(=O)Nc1ccccc1Nc1nc(Nc2ccc(N3CCN(C)CC3)cc2)ncc1Cl
active: NCI-H358 [1]

C=CC(=O)Nc1ccccc1Nc1nc(Nc2ccc(N3CCN(CCOCCOCCOCCNC(=O)CCCC[C@@H]4SC[C@@H]5NC(=O)N[C@@H]54)CC3)cc2)ncc1Cl
not listed: NCI-H358 [1]
active: all other assays above

Reference: ChEMBL document CHEMBL4118021, “Studies of TAK1-centered polypharmacology with novel covalent TAK1 inhibitors” (Bioorg Med Chem, 2017)
